The source made the active and inactive calls. No cut-off for these calls is given here.
Legend:
Cavia porcellus [1] = organism: Cavia porcellus; test: Percent inhibition of the leukotriene E4 (LTE4)-induced contraction of guinea pig tracheal spirals at 10 uM concentration; assay type: functional; conditions: Trachea
Outline: (§1)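 Guinea pig tracheal spirals were split into paired sections in 10 mL baths of modified Krebs at 37 °C, gassed with 95% O₂/5% CO₂, under 2 g resting tension. After 60 min equilibration (washes every 15 min), reproducible contractions to 8 nM LTD₄ or 8 nM LTE₄ were obtained. Compound was added for 10 min, then agonist challenge repeated; percent inhibition is relative to the vehicle-treated paired section.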

Cavia porcellus [2] = organism: Cavia porcellus; test: Percent inhibition of the leukotriene E4 (LTE4)-induced contraction of guinea pig tracheal spirals at 50 uM concentration; assay type: functional; conditions: Trachea; outline: as §1
Cavia porcellus [3] = test: Compound (50 mg/kg, intraperitoneally) was tested in spontaneously breathing, conscious guinea pigs challenged with aerosolized LTD4 (60-min pretreatment); assay type: functional
Cavia porcellus [4] = organism: Cavia porcellus; test: Inhibition of the leukotriene D4 (LTD4)-induced contraction of guinea pig tracheal spirals at 10 uM concentration; assay type: functional; conditions: Trachea; outline: as §1
[5] = biological target: T1, Cysteinyl leukotriene receptor 1 (Cavia porcellus) (UniProt Q2NNR5); test: Dissociation constant (KB) […] was evaluated in vitro in isolated guinea pig tracheal strips
T1 sequence (whole entry): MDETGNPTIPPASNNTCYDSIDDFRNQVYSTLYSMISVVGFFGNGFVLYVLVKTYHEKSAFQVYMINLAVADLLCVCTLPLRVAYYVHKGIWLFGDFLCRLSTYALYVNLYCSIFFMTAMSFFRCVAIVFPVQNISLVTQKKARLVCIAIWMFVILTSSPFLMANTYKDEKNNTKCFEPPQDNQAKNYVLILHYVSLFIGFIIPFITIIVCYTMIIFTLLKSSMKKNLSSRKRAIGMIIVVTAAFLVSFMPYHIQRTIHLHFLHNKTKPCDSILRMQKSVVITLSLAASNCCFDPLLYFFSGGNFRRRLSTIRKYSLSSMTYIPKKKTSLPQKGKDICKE

Cavia porcellus [6] = test: Compound (50 mg/kg, intraperitoneally) was tested in spontaneously breathing, conscious guinea pigs challenged with aerosolized LTD4 (30-min pretreatment); assay type: functional
Cavia porcellus [7] = organism: Cavia porcellus; test: Percent inhibition of the leukotriene D4 (LTD4)-induced contraction of guinea pig tracheal spirals at 10 uM concentration; NS means data was not statistically significant.; assay type: functional; conditions: Trachea; outline: as §1
Cavia porcellus [8] = organism: Cavia porcellus; test: Percent inhibition of the leukotriene D4 (LTD4)-induced contraction of guinea pig tracheal spirals at 100 uM concentration; assay type: functional; conditions: Trachea; outline: as §1
Cavia porcellus [9] = organism: Cavia porcellus; test: Percent inhibition of the leukotriene E4 (LTE4)-induced contraction of guinea pig tracheal spirals at 10 uM concentration; NS means data was not statistically significant; assay type: functional; conditions: Trachea; outline: as §1
[10] = biological target: T1, Cysteinyl leukotriene receptor 1 (Cavia porcellus); test: Dissociation constant (KB) versus Cysteinyl leukotriene D4 receptor was evaluated in vitro in isolated guinea pig tracheal strips
Cavia porcellus [11] = organism: Cavia porcellus; test: Percent inhibition of the leukotriene E4 (LTE4)-induced contraction of guinea pig tracheal spirals at 3.3 uM concentration; conditions: Trachea
Cavia porcellus [12] = organism: Cavia porcellus; test: Percent inhibition of the leukotriene E4 (LTE4)-induced contraction of guinea pig tracheal spirals at 1 uM concentration; NS means data was not statistically significant; conditions: Trachea
Cavia porcellus [13] = organism: Cavia porcellus; test: Percent inhibition of the leukotriene E4 (LTE4)-induced contraction of guinea pig tracheal spirals at 1 uM concentration; conditions: Trachea
Cavia porcellus [14] = organism: Cavia porcellus; test: Percent inhibition of the leukotriene D4 (LTD4)-induced contraction of guinea pig tracheal spirals at 4 uM concentration; NS means data was not statistically significant; assay type: functional; conditions: Trachea; outline: as §1
Cavia porcellus [15] = organism: Cavia porcellus; test: Percent inhibition of the leukotriene E4 (LTE4)-induced contraction of guinea pig tracheal spirals at 10 uM concentration; NS means data was not statistically significant.; assay type: functional; conditions: Trachea; outline: as §1
Cavia porcellus [16] = organism: Cavia porcellus; test: Percent inhibition of the leukotriene D4-induced contraction of guinea pig tracheal spirals at 4 uM concentration; assay type: functional; conditions: Trachea; outline: as §1
Cavia porcellus [17] = test: Compound (50 mg/kg, intraperitoneally) was tested in spontaneously breathing, conscious guinea pigs challenged with aerosolized LTD4 (60-min pretreatment); NS means data were not statistically significant.; assay type: functional, organism-based
Cavia porcellus [18] = organism: Cavia porcellus; test: Percent inhibition of the leukotriene D4 (LTD4)-induced contraction of guinea pig tracheal spirals at 4 uM concentration; NS means data was not statistically significant.; assay type: functional; conditions: Trachea; outline: as §1
Cavia porcellus [19] = organism: Cavia porcellus; test: Percent inhibition of the leukotriene E4 (LTE4)-induced contraction of guinea pig tracheal spirals at 5 uM concentration; assay type: functional; conditions: Trachea; outline: as §1
Cavia porcellus [20] = organism: Cavia porcellus; test: Percent inhibition of the leukotriene E4 (LTE4)-induced contraction of guinea pig tracheal spirals at 0.33 uM concentration; conditions: Trachea
Cavia porcellus [21] = organism: Cavia porcellus; test: Percent inhibition of the leukotriene E4 (LTE4)-induced contraction of guinea pig tracheal spirals at 50 uM concentration; NS means data was not statistically significant.; assay type: functional; conditions: Trachea; outline: as §1
Cavia porcellus [22] = organism: Cavia porcellus; test: Percent inhibition of the leukotriene E4 (LTE4)-induced contraction of guinea pig tracheal spirals at 1 uM concentration; assay type: functional; conditions: Trachea; outline: as §1

Molecule CCCN(Cc1ccc(C(=O)O)cc1OC)c1ccc(C(C)=O)c(O)c1 has an inhibition at 10 µM (Cavia porcellus [1]) of 24% and an inhibition at 50 µM (Cavia porcellus [2]) of 35%.
With CCCc1c(OCc2ccc(C(=O)O)cc2F)ccc(C(C)=O)c1O the Protection (Cavia porcellus [3]) was 0%, the inhibition at 10 µM (Cavia porcellus [4]) was 99% and the Kb [5] was 520 nM. The Protection (Cavia porcellus [6]) was 18%.
With CCCc1c(OCCC[S+]([O-])CC(=O)O)ccc(C(C)=O)c1O (stereo not drawn) the inhibition (Cavia porcellus [7]) was “Not statistically significant”.
Molecule CCCc1c(OCCCSCC(=O)O)ccc(C(C)=O)c1O has an inhibition at 10 µM (Cavia porcellus [4]) of 62% and an inhibition at 100 µM (Cavia porcellus [8]) of 100%.
In the case of CCCc1c(OCc2ccc(C(=O)O)cc2OC)ccc(C(=O)Oc2ccccc2)c1O, the inhibition (Cavia porcellus [9]) is reported as “Not statistically significant”.
In the case of CCCc1c(OCc2ccc(C(=O)O)cc2OC)ccc(C(C)=O)c1O, the Protection (Cavia porcellus [3]) is reported as 19%, the inhibition at 10 µM (Cavia porcellus [4]) is reported as 99% and the Kb [10] is reported as 360 nM.
In the case of CCCc1c(OCc2ccc(-c3nn[nH]n3)cc2OC)ccc(C(C)=O)c1O, the inhibition at 3.3 µM (Cavia porcellus [11]) is reported as 45% and the inhibition (Cavia porcellus [12]) is reported as “Not statistically significant”.
Work on CCCc1c(OCc2cc(/C=C\C(=O)O)ccc2OC)ccc(C(C)=O)c1O yielded an inhibition at 10 µM (Cavia porcellus [4]) of 28% and an inhibition at 1 µM (Cavia porcellus [13]) of 14%.
Work on CCCc1c(OCc2ccc(/C=C/C(=O)O)cc2)ccc(C(C)=O)c1O yielded a Protection (Cavia porcellus [3]) of 34%, an inhibition at 1 µM (Cavia porcellus [13]) of 48% and a Kb [5] of 570 nM.
For CCCc1c(OCc2ccc(C(=O)O)c(OC)c2)ccc(C(C)=O)c1O, the inhibition (Cavia porcellus [14]) was “Not statistically significant” and the inhibition at 10 µM (Cavia porcellus [4]) was 44%.
In the case of CCCc1cc2c(C)cc(=O)oc2cc1OCc1ccc(C(=O)O)cc1OC, the inhibition (Cavia porcellus [15]) is reported as “Not statistically significant”.
For CCCc1c(OCC(O)COc2ccc3c(=O)cc(C(=O)O)oc3c2CCC)ccc(C(C)=O)c1O (stereo not drawn) [FPL-55712], the inhibition at 4 µM (Cavia porcellus [16]) was 62%, the Protection (Cavia porcellus [17]) was “inactive” and the Protection (Cavia porcellus [6]) was 32%.
With CCCc1c(OCc2ccc(C(=O)O)cc2OC)ccc(C(N)=O)c1O the inhibition at 10 µM (Cavia porcellus [4]) was 72% and the inhibition at 50 µM (Cavia porcellus [2]) was 86%.
With CCCc1c(OCc2ccc(C(=O)O)cc2OC)ccc(C(C)=O)c1N the inhibition (Cavia porcellus [18]) was “Not statistically significant” and the inhibition at 10 µM (Cavia porcellus [4]) was 43%.
Work on COc1cc(C(=O)O)ccc1COc1ccc(C(C)=O)c(O)c1C=C(C)C yielded an inhibition at 5 µM (Cavia porcellus [19]) of 69%.
For CCCc1c(OCc2cccc(NC(=O)c3ccccc3C(=O)O)c2)ccc(C(C)=O)c1O, the Protection (Cavia porcellus [3]) was 9%, the inhibition at 1 µM (Cavia porcellus [13]) was 94% and the inhibition at 0.33 µM (Cavia porcellus [20]) was 45%. The Kb [5] was 160 nM.
Work on CCCc1c(OCc2ccc(C(=O)Nc3nn[nH]n3)cc2OC)ccc(C(C)=O)c1O yielded an inhibition at 3.3 µM (Cavia porcellus [11]) of 43%.
CCCc1c(OCc2ccc(C(=O)O)cc2OC)ccc(C(=O)O)c1O was tested, and the inhibition (Cavia porcellus [21]) was “Not statistically significant”.
For COc1cc(C(=O)O)ccc1COc1ccc(C(C)=O)c(O)c1CC(C)C, the inhibition at 1 µM (Cavia porcellus [22]) was 22%.

Source: ChEMBL document CHEMBL1124444, “Hydroxyacetophenone-derived antagonists of the peptidoleukotrienes” (1989)
